According to ChEMBL document CHEMBL4270490, “Synthesis and biological evaluation of morpholine-substituted diphenylpyrimidine derivatives (Mor-DPPYs) as potent EGFR T790M inhibitors with improved activity toward the gefitinib-resistant non-small cell lung cancers (NSCLC)” (Eur J Med Chem, 2017):

Columns and labels:
[1] = biological target: T1, Epidermal growth factor receptor (Homo sapiens, UniProt P00533); type: cell-based, Sf9
[2] = Antiproliferative activity against NHBE cells incubated for 72 hrs by MTT assay; type: ADME, cell-based; settings: Homo sapiens
HCC827 = assay: Antiproliferative activity against human HCC827 cells incubated for 72 hrs by MTT assay; type: functional, cell-based; settings: HCC827, 72 h
A549 = assay: Antiproliferative activity against human A549 cells incubated for 72 hrs by MTT assay; type: functional, cell-based; settings: A549, 72 h
A-431 = assay: Antiproliferative activity against human A431 cells incubated for 72 hrs by MTT assay; type: functional, cell-based; settings: A-431, 72 h
[3] = biological target: Epidermal growth factor receptor (Homo sapiens, UniProt P00533, L858R/T790M); assay: biochemical; type: cell-based, Sf9
NCI-H1975 [4] = assay: Antiproliferative activity against human NCI-H1975 cells incubated for 72 hrs by MTT assay; type: functional, cell-based; settings: NCI-H1975, 72 h
NCI-H1975 [5] = assay: Antitumor activity against human NCI-H1975 cells xenografted in STOCK-Foxn1nu/Nju nude mouse assessed as inhibition of tumor growth at 50 mg/kg/day, po qd for 14 days relative to untreated control; type: functional; settings: 336 h, read-out: TGI
In short: (§1)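 Nude mice (STOCK-Foxn1nu/Nju, 5–6 weeks, 20–25 g) were given s.c. 3×10⁶ H1975 cells in 0.1 mL PBS in the right oxter. Dosing began three days after implant, with random allocation to groups. Doses were 10, 20 or 50 mg/kg, oral, once daily for 14 days; vehicle controls got oral 25% PEG-400. Tumor volume was taken as A×B²/2 from perpendicular diameters. Tumors were excised and weighed at the end. n = 5, mean ±SD.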

NCI-H1975 [6] = assay: Antitumor activity against human NCI-H1975 cells xenografted in STOCK-Foxn1nu/Nju nude mouse assessed as inhibition of tumor growth at 20 mg/kg/day, po qd for 14 days relative to untreated control; type: functional; settings: 336 h, read-out: TGI
In short: (§2)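 Female/male unstated; 5–6-week-old nude mice (20–25 g) implanted subcutaneously in the right oxter with 3×10⁶ H1975 cells in 0.1 mL PBS. After 3 days, mice were randomised into groups and dosed orally once daily for 14 days at 10, 20 or 50 mg/kg; controls received oral 25% PEG-400. Tumour volume was taken as A×B²/2. Body weight and mortality were monitored. Tumours were weighed at sacrifice. n = 5.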

[7] = biological target: T1, Epidermal growth factor receptor; assay: Inhibition of wild type EGFR phosphorylation in human A431 cells assessed as reduction in ERK phosphorylation at 0.2 to 5 uM by Western blotting assay; type: cell-based
In short: (§3)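 H1975 and A431 cells were treated and then lysed. Lysates were cleared at 12,000 g, 15 min, 4 °C. 50 µg protein was run on 8–12% SDS-PAGE and transferred to PVDF. Membranes were blocked in 5% skim milk, then probed for EGFR, p-EGFR, AKT, p-AKT, ERK, p-ERK and actin. Detection was by ECL. Band IOD was normalized to actin.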

Mus musculus [8] = assay: Toxicity in human NCI-H1975 cells xenografted STOCK-Foxn1nu/Nju nude mouse assessed as body weight loss 10 to 50 mg/kg/day, po qd for 14 days relative to untreated control; type: organism-based; settings: in vivo, 336 h
In short: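 Body weight was tracked over 14 days of once-daily oral dosing at 10, 20 or 50 mg/kg, against 25% PEG-400 vehicle. Mice were nude (STOCK-Foxn1nu/Nju, 5–6 weeks, 20–25 g) carrying s.c. H1975 xenografts (3×10⁶ cells in PBS). Dosing started three days after implant. n = 5, mean ±SD.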

Mus musculus [9] = assay: Toxicity in human NCI-H1975 cells xenografted STOCK-Foxn1nu/Nju nude mouse assessed as mouse mortality 10 to 50 mg/kg/day, po qd for 14 days relative to untreated control; type: organism-based; settings: in vivo, 336 h
In short: as §2

[10] = system: Epidermal growth factor receptor (Homo sapiens), P00533 [L858R,T790M]; assay: Inhibition of EGFR L858R/T790M mutant phosphorylation in human NCI-H1975 cells assessed as reduction in AKT phosphorylation at 0.2 to 5 uM by Western blotting assay; type: cell-based
In short: as §3

NCI-H1975 [11] = assay: Antitumor activity against human NCI-H1975 cells xenografted in STOCK-Foxn1nu/Nju nude mouse assessed as inhibition of tumor growth at 10 mg/kg/day, po qd for 14 days relative to untreated control; type: functional; settings: 336 h, read-out: TGI
In short: as §1

Mus musculus [12] = assay: Toxicity in human NCI-H1975 cells xenografted STOCK-Foxn1nu/Nju nude mouse assessed as drug tolerability 10 to 50 mg/kg/day, po qd for 14 days relative to untreated control; type: organism-based; settings: in vivo, 336 h
In short: as §2

[13] = system: Epidermal growth factor receptor (Homo sapiens), P00533 [L858R,T790M]; assay: Inhibition of EGFR L858R/T790M mutant phosphorylation in human NCI-H1975 cells at 0.2 to 5 uM by Western blotting assay; type: cell-based
In short: as §3

NCI-H1975 [14] = assay: Antitumor activity against human NCI-H1975 cells xenografted in STOCK-Foxn1nu/Nju nude mouse assessed as inhibition of tumor growth at 10 to 50 mg/kg/day, po qd for 14 days relative to untreated control; type: functional, organism-based
In short: as §1

[15] = system: Epidermal growth factor receptor (Homo sapiens), P00533 [L858R,T790M]; assay: Inhibition of EGFR L858R/T790M mutant phosphorylation in human NCI-H1975 cells at 5 uM by Western blotting assay; type: cell-based
In short: as §3

[16] = system: Epidermal growth factor receptor (Homo sapiens), P00533 [L858R,T790M]; assay: Inhibition of EGFR L858R/T790M mutant phosphorylation in human NCI-H1975 cells assessed as reduction in ERK phosphorylation at 0.2 to 5 uM by Western blotting assay; type: cell-based
In short: as §3

[17] = biological target: T1, Epidermal growth factor receptor; assay: Inhibition of wild type EGFR phosphorylation in human A431 cells at 0.2 to 5 uM by Western blotting assay; type: cell-based
In short: as §3

[18] = biological target: T1, Epidermal growth factor receptor; assay: Inhibition of wild type EGFR phosphorylation in human A431 cells assessed as reduction in AKT phosphorylation at 0.2 to 5 uM by Western blotting assay; type: cell-based
In short: as §3

Sequence of Epidermal growth factor receptor (Homo sapiens, UniProt P00533, L858R/T790M) (P00533 25-1210 T790M/L858R limits assumed): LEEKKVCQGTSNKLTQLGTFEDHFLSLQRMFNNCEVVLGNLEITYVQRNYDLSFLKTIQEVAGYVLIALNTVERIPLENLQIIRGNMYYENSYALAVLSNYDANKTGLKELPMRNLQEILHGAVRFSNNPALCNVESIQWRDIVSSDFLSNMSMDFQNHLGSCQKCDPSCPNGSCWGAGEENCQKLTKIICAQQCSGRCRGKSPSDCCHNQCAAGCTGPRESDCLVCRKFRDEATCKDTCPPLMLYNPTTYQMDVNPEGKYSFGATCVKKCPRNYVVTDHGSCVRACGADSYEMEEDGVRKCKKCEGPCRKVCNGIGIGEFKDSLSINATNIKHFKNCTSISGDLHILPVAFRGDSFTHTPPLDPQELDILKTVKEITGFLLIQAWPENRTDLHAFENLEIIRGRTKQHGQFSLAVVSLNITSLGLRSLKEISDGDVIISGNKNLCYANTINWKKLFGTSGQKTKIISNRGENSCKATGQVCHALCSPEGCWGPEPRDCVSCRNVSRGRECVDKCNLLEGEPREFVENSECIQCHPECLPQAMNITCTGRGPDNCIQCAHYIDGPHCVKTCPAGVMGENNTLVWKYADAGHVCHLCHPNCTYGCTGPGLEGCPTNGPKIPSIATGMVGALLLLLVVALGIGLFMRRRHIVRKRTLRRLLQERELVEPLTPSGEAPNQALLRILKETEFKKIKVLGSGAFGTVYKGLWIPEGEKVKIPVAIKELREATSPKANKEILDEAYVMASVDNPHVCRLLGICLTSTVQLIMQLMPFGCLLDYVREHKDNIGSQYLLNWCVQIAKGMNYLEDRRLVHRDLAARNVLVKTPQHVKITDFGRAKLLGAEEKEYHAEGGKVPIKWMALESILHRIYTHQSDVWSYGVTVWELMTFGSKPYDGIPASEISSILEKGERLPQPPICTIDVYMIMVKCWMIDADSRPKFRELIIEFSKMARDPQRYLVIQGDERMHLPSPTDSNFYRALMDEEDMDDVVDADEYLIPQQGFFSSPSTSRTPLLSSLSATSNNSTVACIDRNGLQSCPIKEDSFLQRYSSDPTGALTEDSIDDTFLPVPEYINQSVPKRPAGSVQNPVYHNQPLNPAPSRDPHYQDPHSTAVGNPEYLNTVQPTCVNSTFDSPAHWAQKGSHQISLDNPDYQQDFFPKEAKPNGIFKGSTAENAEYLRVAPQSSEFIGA
Sequence of Epidermal growth factor receptor (Homo sapiens), P00533 [L858R,T790M] (P00533 whole entry T790M/L858R, looked up): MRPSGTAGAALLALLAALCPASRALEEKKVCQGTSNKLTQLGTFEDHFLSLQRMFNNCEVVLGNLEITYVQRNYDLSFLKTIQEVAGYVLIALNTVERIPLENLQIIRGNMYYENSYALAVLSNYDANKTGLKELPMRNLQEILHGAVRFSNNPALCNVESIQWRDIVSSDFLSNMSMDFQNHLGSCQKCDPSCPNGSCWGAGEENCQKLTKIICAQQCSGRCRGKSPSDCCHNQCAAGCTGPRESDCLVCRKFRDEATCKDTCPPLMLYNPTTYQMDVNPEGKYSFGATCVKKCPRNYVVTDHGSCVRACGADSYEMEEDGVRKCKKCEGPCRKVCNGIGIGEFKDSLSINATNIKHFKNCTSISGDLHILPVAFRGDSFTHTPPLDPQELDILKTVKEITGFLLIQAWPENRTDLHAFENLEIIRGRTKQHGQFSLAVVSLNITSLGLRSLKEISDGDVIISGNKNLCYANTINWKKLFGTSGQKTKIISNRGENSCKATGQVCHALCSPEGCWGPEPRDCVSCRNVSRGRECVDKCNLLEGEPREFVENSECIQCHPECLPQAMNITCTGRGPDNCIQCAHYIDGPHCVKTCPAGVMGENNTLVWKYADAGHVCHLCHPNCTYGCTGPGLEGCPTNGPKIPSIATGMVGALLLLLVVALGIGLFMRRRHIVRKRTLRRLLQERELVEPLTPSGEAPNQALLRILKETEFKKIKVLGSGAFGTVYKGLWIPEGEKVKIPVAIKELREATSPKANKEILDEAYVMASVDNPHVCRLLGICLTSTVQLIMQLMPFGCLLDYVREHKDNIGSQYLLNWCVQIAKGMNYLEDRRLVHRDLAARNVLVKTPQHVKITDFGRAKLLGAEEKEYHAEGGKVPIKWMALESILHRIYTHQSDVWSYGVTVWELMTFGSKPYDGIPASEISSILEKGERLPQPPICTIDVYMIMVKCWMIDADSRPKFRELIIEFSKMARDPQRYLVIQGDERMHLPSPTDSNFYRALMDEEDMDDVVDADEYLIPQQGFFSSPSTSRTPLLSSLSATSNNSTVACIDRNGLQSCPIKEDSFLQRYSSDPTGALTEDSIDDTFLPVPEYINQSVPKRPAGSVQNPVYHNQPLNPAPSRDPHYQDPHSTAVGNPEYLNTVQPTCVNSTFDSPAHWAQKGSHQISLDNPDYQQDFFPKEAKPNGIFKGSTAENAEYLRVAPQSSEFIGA
T1 sequence (P00533 whole entry): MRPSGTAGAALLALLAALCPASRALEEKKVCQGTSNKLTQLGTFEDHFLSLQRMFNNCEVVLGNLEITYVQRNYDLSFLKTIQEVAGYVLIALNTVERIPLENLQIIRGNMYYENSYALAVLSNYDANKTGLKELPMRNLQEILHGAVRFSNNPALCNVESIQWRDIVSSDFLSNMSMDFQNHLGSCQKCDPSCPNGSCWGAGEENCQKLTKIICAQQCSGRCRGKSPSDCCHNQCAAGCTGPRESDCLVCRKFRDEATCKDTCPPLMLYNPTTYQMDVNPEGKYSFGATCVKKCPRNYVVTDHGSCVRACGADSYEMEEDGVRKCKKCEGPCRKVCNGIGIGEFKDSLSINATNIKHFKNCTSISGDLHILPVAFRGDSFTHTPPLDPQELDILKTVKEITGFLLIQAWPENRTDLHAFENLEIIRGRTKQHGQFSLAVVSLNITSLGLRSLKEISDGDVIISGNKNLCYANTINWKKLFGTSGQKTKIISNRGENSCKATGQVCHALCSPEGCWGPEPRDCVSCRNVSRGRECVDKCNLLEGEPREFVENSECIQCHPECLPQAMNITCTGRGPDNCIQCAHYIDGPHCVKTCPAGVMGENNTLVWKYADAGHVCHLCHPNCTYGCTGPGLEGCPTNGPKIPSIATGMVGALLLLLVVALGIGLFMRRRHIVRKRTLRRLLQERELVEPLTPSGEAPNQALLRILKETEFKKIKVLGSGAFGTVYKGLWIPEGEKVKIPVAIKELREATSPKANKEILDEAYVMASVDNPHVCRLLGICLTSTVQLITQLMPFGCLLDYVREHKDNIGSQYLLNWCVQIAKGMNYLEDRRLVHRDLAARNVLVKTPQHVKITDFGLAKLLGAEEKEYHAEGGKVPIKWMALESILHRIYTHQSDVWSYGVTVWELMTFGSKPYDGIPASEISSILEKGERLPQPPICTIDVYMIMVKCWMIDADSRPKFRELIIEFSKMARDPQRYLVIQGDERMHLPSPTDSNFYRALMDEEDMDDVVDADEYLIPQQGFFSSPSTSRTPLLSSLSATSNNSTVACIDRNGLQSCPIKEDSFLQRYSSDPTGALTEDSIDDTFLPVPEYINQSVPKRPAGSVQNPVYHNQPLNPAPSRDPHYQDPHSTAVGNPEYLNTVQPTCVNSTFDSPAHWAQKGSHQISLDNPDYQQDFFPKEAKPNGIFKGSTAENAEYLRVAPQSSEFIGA

SMILES | IC50 [1] | IC50 [2] | IC50 (HCC827) | IC50 (A549) | IC50 (A-431) | IC50 [3] | IC50 (NCI-H1975 [4]) | other results
C=CC(=O)Nc1ccccc1Nc1nc(Nc2ccc(CN3CCOCC3)cc2)ncc1Cl | > 800 nM | > 40000 nM | 995 nM | 2640 nM | 112 nM | 15.3 nM | 104 nM | 
C=CC(=O)Nc1cccc(Nc2nc(Nc3ccc(OCCN4CCOCC4)c(Cl)c3)ncc2Cl)c1 | > 1000 nM | 22400 nM | 57 nM | 14000 nM | 870 nM | > 100 nM | 500 nM | 
C=CC(=O)Nc1cccc(Nc2nc(Nc3ccc(N4CCN(C(C)=O)CC4)cc3OC)ncc2C(F)(F)F)c1 [ROCILETINIB] |  | > 40000 nM | 31 nM | 3240 nM |  |  | 299 nM | inhibition in vivo at 50 mg/kg/day (NCI-H1975 [5]): 70.2%
C=CC(=O)Nc1cccc(Nc2nc(Nc3ccc(CN4CCOCC4)cc3)ncc2F)c1 | 500 nM | 22700 nM | 41 nM | 4460 nM | 444 nM | 80.8 nM | 609 nM | 
C=CC(=O)Nc1cc(Nc2nccc(-c3cn(C)c4ccccc34)n2)c(OC)cc1N(C)CCN(C)C [OSIMERTINIB] |  |  |  |  |  |  |  | inhibition in vivo at 20 mg/kg/day (NCI-H1975 [6]): 98.8%
C=CC(=O)Nc1cccc(Nc2nc(Nc3ccc(CN4CCOCC4)cc3)ncc2Cl)c1 |  | > 40000 nM | 44 nM | 4450 nM | 382 nM |  | 37 nM | inhibition (INH) [7]: Dose-dependent effect; Activity (Mus musculus [8]): < 5%; inhibition in vivo at 50 mg/kg/day (NCI-H1975 [5]): 64.6%; Activity (Mus musculus [9]): Non-Toxic; inhibition [10]: Dose-dependent effect; inhibition in vivo at 10 mg/kg/day (NCI-H1975 [11]): 39%; Activity (Mus musculus [12]): Non-Toxic; inhibition [13]: Dose-dependent effect; TGI (NCI-H1975 [14]): Dose-dependent effect; inhibition [15]: 100%; inhibition in vivo at 20 mg/kg/day (NCI-H1975 [6]): 45.3%; inhibition [16]: Dose-dependent effect; inhibition (INH) [17]: Dose-dependent effect; inhibition (INH) [18]: Dose-dependent effect
C=CC(=O)Nc1ccccc1Nc1nc(Nc2ccc(OCC(=O)N3CCOCC3)cc2)ncc1Cl | 143 nM | 39500 nM | 418 nM | 2650 nM | 42 nM | 24.8 nM | 132 nM | 
